Compound activity as filed in PubChem.
ROMK mod: ROMK potassium channel modulators, primary screen, cell-based, thallium flux, MLSMR library; B-score at 10 µM; AID 1918, 2009; actives 2% (n = 130,000); Tet-inducible ROMK, thallium flux fluorescence; actives lie on both sides;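 active means signal ratio slope over the read window, or its plate-corrected B-score, at least 3 SD from the plate mean, either direction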;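 further: B-score of the F/F0 ratio slope over 7 to 12 s after thallium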
Target sequence (P48048 whole entry, looked up): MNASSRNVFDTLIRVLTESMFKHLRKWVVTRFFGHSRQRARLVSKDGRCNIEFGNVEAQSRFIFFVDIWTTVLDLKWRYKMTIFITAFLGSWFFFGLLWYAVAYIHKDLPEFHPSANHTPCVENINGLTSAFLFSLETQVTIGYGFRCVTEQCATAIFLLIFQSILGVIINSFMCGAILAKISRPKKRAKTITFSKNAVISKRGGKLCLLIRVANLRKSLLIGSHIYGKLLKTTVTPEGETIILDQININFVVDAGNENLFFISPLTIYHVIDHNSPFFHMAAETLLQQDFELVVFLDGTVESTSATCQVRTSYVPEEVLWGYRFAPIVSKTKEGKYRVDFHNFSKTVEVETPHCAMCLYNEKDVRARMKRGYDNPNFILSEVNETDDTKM
Diaphorase act: compounds boosting diaphorase resazurin reduction – biochemical, uHTS, resorufin fluorescence, counter-screen for diaphorase-coupled primary assays, primary screen. Diaphorase/resazurin coupled assay, 16 min; hits give high values; 1 = vehicle wells, 0 = NADH-free wells. activation factor at 20 µM. actives 0.005% (n = 190,000);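 active means diaphorase activity raised at least twofold by the compound at 20 µM; inactive means activation factor below 2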
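Material: purified diaphorase enzyme from Clostridium kluyveri; Also added: 0.114 mM NADH and 0.1 mM resazurin, final amounts; Doses: single compound dose of 20 µM, 1% DMSO final; Times: 16 min enzyme reaction, ambient temperature; Detection: resorufin fluorescence, excitation 544 nm, emission 590 nm; Measure: increased resorufin signal from activators or reducing compounds.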
Lmaj promast: Leishmania major promastigote growth inhibition, primary screen; Leishmania major promastigotes, resazurin fluorescence viability; inhibition, % at 10 µM; actives 9% (n = 200,000); AID 1063, 2008; in the data active means inhibition above about 50%;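 further: promastigotes grown with compound for 44 hours at 28 °C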
WT yeast gro inh: growth inhibition of WT strain, primary screen, mitochondrial fusion inhibitor project, WT and mutant strains, chemical genetic; mitochondrial fusion phenotypic screen; inhibition, % at 10 µM; actives 2.1% (n = 190,000); AID 1362, 2008; in the data active means inhibition above about 58%; tested in S. cerevisiae
Diaph inh CS: diaphorase inhibitors and chemical oxidizers, primary screen, counter-screen for diaphorase-coupled primary assays, biochemical, uHTS, resorufin fluorescence; diaphorase resazurin-to-resorufin fluorescence, NADH, 16 min; bacterial (C. kluyveri) enzyme, not human; inhibition, % at 20 µM; actives 0.69% (n = 190,000); AID 1217, 2008;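 active means primary screen inhibition at 20 µM above a set limit, cut at about 50% in these data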;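 further: plate controls were DMSO with full reaction for no effect and wells lacking NADH for full effect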
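Assay system – diaphorase enzyme from Clostridium kluyveri · Amount – diaphorase 0.14 U/mL (working solution) · Times – reaction incubation of 16 min at room temperature · Controls – No-NADH positive control and DMSO neutral control · Signal – resorufin fluorescence 544/590 nm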
Cl transport mod: KCC2 cotransporter modulators, thallium flux, primary screen, cell-based, HEK293 KCC2, FluoZin-2 fluorescence, MLSMR; actives 2.2% (n = 190,000); AID 1456, 2008; KCC2 cells, thallium flux FluoZin-2 fluorescence; B-score of Tl+ flux slope (higher = more flux/activation; lower = inhibition) at 10 µM;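 active means thallium flux slope and its plate-corrected score both differing from the plate sample mean at a set confidence after two filtering rounds, in either direction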;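 further: slope of fluorescence scaled to starting intensity during 10 to 20 s after thallium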
An asterisk follows results filed as active; nt = no result given. Shown are actives, neighbours in structure and some others; about 12% of the full set was active somewhere.

SMILES	ROMK mod	Diaphorase act	Lmaj promast	WT yeast gro inh	Diaph inh CS	Cl transport mod
COc1cc2c(cc1OC)C1(C)N(CC2)C(C(C)=O)=NN1c1ccc(Cl)cc1 (configuration not stated)	nt	nt	nt	nt	nt	0.112
Cc1ccc(NCCC(=O)c2cccc([N+](=O)[O-])c2)c(C)c1	nt	1	97.1*	11.4	3.0	nt
COc1ccc([N+](=O)[O-])cc1/C=N/NC(=O)CNC(=O)c1cccc(F)c1	nt	0.7	97.9*	-22.8	30.6	-0.0523
Cc1ccc([N+](=O)[O-])c(OCCCN2CCCCCC2)c1	-0.0102	1	98.5*	9.3	2.5	0.365
CC(=O)OC[C@H]1O[C@@H](O/N=C/C[C@@H]2C=C[C@H](OC(C)=O)[C@@H](COC(C)=O)O2)[C@H](OC(C)=O)[C@@H](OC(C)=O)[C@@H]1OC(C)=O	0.0116	1.1	11.6	-7.6	-7.1	0.613
Cn1c(=O)c2c(nc(SCC(=O)N3CCc4ccccc43)n2Cc2ccc(F)cc2)n(C)c1=O	nt	nt	15.9	nt	nt	0.598
CC(C)Oc1ccccc1C1Nc2ccccc2C(=O)N1c1ccc2c(c1)OCCO2 (configuration not stated)	-0.334	0.9	62.7*	33.8	12.5	-2.57
Cc1ccc2nc(NCCCN3CCOCC3)c(C=NCCCN3CCOCC3)c(=O)n2c1	0.491	1.3	78.7*	11.0	-27.8	-0.193
CCC(C)(C)c1ccc(OCCCC[n+]2ccc(C)cc2)c(C(C)(C)CC)c1	-5.9*	1.4	100.5*	98.9*	-43.9	-1.25
CCCCN(CC(=O)Nc1c(C)cccc1CC)C(=O)SCC	0.00199	1	0.0	-1.1	2.3	0.0664
Cc1ccnc(NC(=O)CCC(=O)N(CC(=O)NCc2ccccc2)Cc2cccs2)c1	-0.181	1	-2.8	-1.7	2.2	-1.01
COc1ccccc1OCCCCN1CCN(C(c2ccccc2)c2ccccc2)CC1	-1.39	1	93.2*	47.4	-0.6	-0.176
O=C(NC1CC2CCC(C1)N2Cc1ccco1)c1ccccc1 (configuration not stated)	nt	1	3.5	-24.2	4.0	-0.818
O=C(NNC(=O)c1sccc1-n1cccc1)c1cccc(Cl)c1	nt	1	-1.8	13.9	-1.3	12.1*
Cc1cccc(-n2ncc3c(NCc4cccnc4)ncnc32)c1	nt	nt	nt	8.6	nt	-0.493
COc1ccc(/C=C(/CC(=O)NCc2ccc(Cl)cc2)c2nc3ccccc3s2)cc1	0.579	0.9	30.3	22.3	13.7	0.0661
O=C(c1ccc(CN2CCc3ccccc3C2)cc1)N1CCCCC1	nt	0.9	63.5*	12.2	11.7	-0.893
O=C(NNC(=O)c1cccc([N+](=O)[O-])c1)c1ccncc1	0.649	0.9	-2.9	14.4	9.6	0.446
C/C(=N\NC(=O)CC#N)c1ccc(Oc2ccccc2)cc1	-0.0525	0.9	3.5	-15.7	14.4	-1.88
Cc1nccc2[nH]c(=O)c(C(=O)NC3CCN(Cc4ccccc4)CC3)cc12	nt	nt	nt	16.9	nt	nt
COc1ccc2[nH]c(=O)c(CN(Cc3cccs3)C(=S)NCC3CCCO3)cc2c1 (configuration not stated)	nt	nt	nt	nt	nt	-0.803
CCCN1CCC(=NNc2ccc(C(=O)O)cc2)CC1	-0.783	1.1	90.4*	4.0	-7.8	0.0389
CC(C)(C)c1ccccc1NC(=O)Cn1c(=O)cnc2ccccc21	0.748	0.8	54.9*	9.2	18.9	0.245
Cc1cccc(NC(=S)N(CCCN2CCCC2)Cc2cccn2Cc2ccc(Cl)cc2)c1	-0.0192	1	98.2*	77.6*	-3.7	-0.244
